According to ChEMBL document CHEMBL1124260, “Synthesis and antitumor activity of quaternary ellipticine glycosides, a series of novel and highly active antitumor agents” (1988):

Tests used:
Mus musculus [1] = experiment: Number of survivors out of 6 ip implanted L1210 leukemia in mouse after ip administration of 20 mg/kg after 80 days; assay type: functional; conditions: route intraperitoneal
Summary of the method: (§1)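 Female BDF1 mice implanted ip with ascitic fluid holding 10^5 L1210 cells. Saline-dissolved drug given ip daily on days 1-5, starting 24 h after implant. Six mice per dose group, followed 80 days. Survivors/total counted at day 80; ILS % from mean survival time vs controls.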

Mus musculus [2] = experiment: Number of survivors out of 6 ip implanted L1210 leukemia in mouse after ip administration of 40 mg/kg after 80 days; assay type: functional; conditions: route intraperitoneal; summary of the method: as §1
Mus musculus [3] = experiment: Number of survivors out of 6 ip implanted L1210 leukemia in mouse after ip administration of 80 mg/kg after 80 days; assay type: functional; conditions: route intraperitoneal; summary of the method: as §1
Mus musculus [4] = experiment: Antitumor activity against ip implanted L1210 leukemia in mouse after ip administration of 1.25 mg/kg for 5 days expressed as increase in mean life span; assay type: functional; conditions: 120 h, route intraperitoneal
Summary of the method: (§2)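 Drug was dissolved in 0.9% NaCl, diluted just before use and given ip once daily for 5 consecutive days, starting 24 h after transplant. ILS % = mean survival time of treated vs control mice, observed for 80 days.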

Mus musculus [5] = experiment: Number of survivors out of 6 ip implanted P388 leukemia in mouse after ip administration of 10 mg/kg after 80 days; assay type: functional; conditions: route intraperitoneal
Summary of the method: (§3)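 P388 leukemia, 10^6 ascitic cells implanted ip in female BDF1 mice. Drug in saline given ip for 5 consecutive days from 24 h after transplant. Groups of six per dose level. Survivors/total recorded at the 80-day end of observation; ILS % from treated/control mean survival time.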

Mus musculus [6] = experiment: Number of survivors out of 6 ip implanted P388 leukemia in mouse after ip administration of 20 mg/kg after 80 days; assay type: functional; conditions: route intraperitoneal; summary of the method: as §3
Mus musculus [7] = experiment: Number of survivors out of 6 ip implanted P388 leukemia in mouse after ip administration of 40 mg/kg after 80 days; assay type: functional; conditions: route intraperitoneal; summary of the method: as §3
Mus musculus [8] = experiment: Number of survivors out of 6 ip implanted P388 leukemia in mouse after ip administration of 80 mg/kg after 80 days; assay type: functional; conditions: route intraperitoneal; summary of the method: as §3
Mus musculus [9] = experiment: Antitumor activity against ip implanted L1210 leukemia in mouse after ip administration of 10 mg/kg for 5 days expressed as increase in mean life span; assay type: functional; conditions: Mus musculus, L1210, ip, 120 h, route intraperitoneal; summary of the method: as §2
Mus musculus [10] = experiment: Antitumor activity against ip implanted L1210 leukemia in mouse after ip administration of 20 mg/kg for 5 days expressed as increase in mean life span; assay type: functional; conditions: 120 h, route intraperitoneal; summary of the method: as §2
Mus musculus [11] = experiment: Antitumor activity against ip implanted L1210 leukemia in mouse after ip administration of 30 mg/kg for 5 days expressed as increase in mean life span; assay type: functional; conditions: route intraperitoneal, 30 mg/kg; summary of the method: as §2
Mus musculus [12] = experiment: Antitumor activity against ip implanted L1210 leukemia in mouse after ip administration of 40 mg/kg for 5 days expressed as increase in mean life span; assay type: functional; conditions: 120 h, route intraperitoneal; summary of the method: as §2
Mus musculus [13] = experiment: Antitumor activity against ip implanted L1210 leukemia in mouse after ip administration of 5 mg/kg for 5 days expressed as increase in mean life span; assay type: functional; conditions: Mus musculus, L1210, ip, 120 h, route intraperitoneal; summary of the method: as §2
Mus musculus [14] = experiment: Antitumor activity against ip implanted P388 leukemia in mouse after ip administration of 1.25 mg/kg for 5 days expressed as increase in mean life span; assay type: functional; conditions: 120 h, route intraperitoneal
Summary of the method: (§4)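 Saline-dissolved drug was given ip daily for 5 consecutive days, beginning 24 h post-transplant. ILS % was calculated from treated vs control mean survival time over an 80-day observation period.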

Mus musculus [15] = experiment: Antitumor activity against ip implanted P388 leukemia in mouse after ip administration of 10 mg/kg for 5 days expressed as increase in mean life span; assay type: functional; conditions: 120 h, route intraperitoneal; summary of the method: as §4
Mus musculus [16] = experiment: Antitumor activity against ip implanted P388 leukemia in mouse after ip administration of 20 mg/kg for 5 days expressed as increase in mean life span; assay type: functional; conditions: 120 h, route intraperitoneal; summary of the method: as §4
Mus musculus [17] = experiment: Antitumor activity against ip implanted P388 leukemia in mouse after ip administration of 40 mg/kg for 5 days expressed as increase in mean life span; assay type: functional; conditions: 120 h, route intraperitoneal; summary of the method: as §4
Mus musculus [18] = experiment: Antitumor activity against ip implanted P388 leukemia in mouse after ip administration of 5 mg/kg for 5 days expressed as increase in mean life span; assay type: functional; conditions: 120 h, route intraperitoneal; summary of the method: as §4
Mus musculus [19] = experiment: Antitumor activity against ip implanted P388 leukemia in mouse after ip administration of 80 mg/kg for 5 days expressed as increase in mean life span; assay type: functional; conditions: 120 h, route intraperitoneal; summary of the method: as §4
Mus musculus [20] = experiment: Number of survivors out of 6 ip implanted L1210 leukemia mouse, tested after 80 days at 30 mg/kg; assay type: functional; conditions: route intraperitoneal, 30 mg/kg; summary of the method: as §1
Mus musculus [21] = experiment: Inhibition of sc implanted syngeneic colon 38 carcinoma by ip administration at 30 mg/kg on 1, 3, 5, 7, 9 days measured as inhibition ratio; assay type: functional; conditions: route intraperitoneal
Summary of the method: (§5)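 Tumor homogenate (70 mg) implanted into the axillary region of female BDF1 mice. Drug dissolved in 0.9% NaCl and diluted with saline just before use, then given ip on days 1, 3, 5, 7 and 9. Tumor length and width were measured by caliper on day 20 after inoculation and converted to estimated weight. Result reported as treated vs control tumor weight, T/C %.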

Mus musculus [22] = experiment: Inhibition of sc implanted syngeneic colon 38 carcinoma by ip administration at 40 mg/kg on 1, 3, 5, 7, 9 days measured as inhibition ratio; assay type: functional; conditions: route subcutaneous; summary of the method: as §5
Mus musculus [23] = experiment: Inhibition of sc implanted syngeneic colon 38 carcinoma by ip administration at 60 mg/kg on 1, 3, 5, 7, 9 days measured as inhibition ratio; assay type: functional; conditions: route subcutaneous; summary of the method: as §5
Mus musculus [24] = experiment: Inhibition of sc implanted syngeneic colon 38 carcinoma by ip administration at 80 mg/kg on 1, 3, 5, 7, 9 days measured as inhibition ratio; assay type: functional; conditions: route subcutaneous; summary of the method: as §5
Mus musculus [25] = experiment: Effect on ip implanted syngeneic B16 melanoma by ip administration of 20 mg/kg for 9 days measured as increase in mean life span; conditions: 216 h
Mus musculus [26] = experiment: Effect on ip implanted syngeneic B16 melanoma by ip administration of 30 mg/kg for 9 days measured as increase in mean life span; conditions: 216 h
Mus musculus [27] = experiment: Effect on ip implanted syngeneic B16 melanoma by ip administration for 9 days at 5 mg/kg was measured as increase in mean life span; conditions: 216 h
Mus musculus [28] = experiment: Effect on ip implanted syngeneic B16 melanoma by ip administration for 9 days at 10 mg/kg was measured as increase in mean life span; conditions: 216 h
Mus musculus [29] = experiment: Antitumor activity against ip implanted P388 leukemia in mouse after iv administration of 4 mg/kg for 5 days expressed as increase in mean life span; conditions: 120 h
Mus musculus [30] = experiment: Antitumor activity against ip implanted P388 leukemia in mouse after iv administration of 8 mg/kg for 5 days expressed as increase in mean life span; conditions: 120 h
Mus musculus [31] = experiment: Antitumor activity against ip implanted L1210 leukemia in mouse after iv administration of 4 mg/kg for 5 days expressed as increase in mean life span; conditions: 120 h
Mus musculus [32] = experiment: Antitumor activity against ip implanted L1210 leukemia in mouse after iv administration of 2 mg/kg for 5 days expressed as increase in mean life span; conditions: 120 h
Mus musculus [33] = experiment: Number of survivors out of 6 ip implanted P388 leukemia in mouse after ip administration of 2.5 mg/kg after 80 days; assay type: functional; conditions: route intraperitoneal; summary of the method: as §3
Mus musculus [34] = experiment: Antitumor activity against ip implanted L1210 leukemia in mouse after ip administration of 2.5 mg/kg for 5 days expressed as increase in mean life span; assay type: functional; conditions: 120 h, route intraperitoneal; summary of the method: as §2
Mus musculus [35] = experiment: Antitumor activity against ip implanted P388 leukemia in mouse after ip administration of 2.5 mg/kg for 5 days expressed as increase in mean life span; assay type: functional; conditions: 120 h, route intraperitoneal; summary of the method: as §4
Mus musculus [36] = experiment: Inhibition of sc implanted syngeneic colon 38 carcinoma by ip administration at 2.5 mg/kg on 1, 3, 5, 7, 9 days measured as inhibition ratio; assay type: functional; conditions: route subcutaneous; summary of the method: as §5
Mus musculus [37] = experiment: Effect on ip implanted syngeneic B16 melanoma by ip administration for 9 days at 2.5 mg/kg was measured as increase in mean life span; conditions: 216 h
Mus musculus [38] = experiment: Antitumor activity against ip implanted P388 leukemia in mouse after iv administration of 2.5 mg/kg for 5 days expressed as increase in mean life span; conditions: 120 h
Mus musculus [39] = experiment: Antitumor activity against ip implanted L1210 leukemia in mouse after iv administration of 2.5 mg/kg for 5 days expressed as increase in mean life span; conditions: 120 h

## Cc1c2cc[n+]([C@H]3O[C@@H](C)[C@@H](O)[C@@H](O)[C@@H]3O)cc2c(C)c2c1[nH]c1ccc(O)cc12.[Br-] (stereo in doubt; 56)
Mus musculus [1]
  Cures: 1
Mus musculus [2]
  Cures: 4
Mus musculus [3]
  Cures: 6
Mus musculus [4]
  ILS at 1.25 mg/kg: 56%
Mus musculus [5]
  Cures: 2
Mus musculus [6]
  Cures: 5
Mus musculus [7]
  Cures: 6
Mus musculus [8]
  Cures: 4
Mus musculus [9]
  ILS at 10 mg/kg: 107%
Mus musculus [10]
  ILS at 20 mg/kg: > 248%
Mus musculus [11]
  ILS: >693%
Mus musculus [12]
  ILS at 40 mg/kg: > 712%
Mus musculus [13]
  ILS at 5 mg/kg: 67%
Mus musculus [14]
  ILS at 1.25 mg/kg: 85%
Mus musculus [15]
  ILS at 10 mg/kg: > 341%
Mus musculus [16]
  ILS at 20 mg/kg: > 677%
Mus musculus [17]
  ILS at 40 mg/kg: > 789%
Mus musculus [18]
  ILS at 5 mg/kg: 109%
Mus musculus [19]
  ILS at 80 mg/kg: > 513%
Mus musculus [20]
  Cures: 4
Mus musculus [21]
  T/C: 52%
Mus musculus [22]
  T/C: 19%
Mus musculus [23]
  T/C: 3%
Mus musculus [24]
  T/C: 2%
Mus musculus [25]
  ILS at 20 mg/kg: 81%
Mus musculus [26]
  ILS at 30 mg/kg: 58%
Mus musculus [27]
  ILS at 5 mg/kg: 50%
Mus musculus [28]
  ILS at 10 mg/kg: 62%
Mus musculus [29]
  ILS at 4 mg/kg: 63%
Mus musculus [30]
  ILS at 8 mg/kg: 76%
Mus musculus [31]
  ILS at 4 mg/kg: 38%
Mus musculus [32]
  ILS at 2 mg/kg: 9%

## COc1cccc2c1C(=O)c1c(O)c3c(c(O)c1C2=O)C[C@@](O)(C(=O)CO)C[C@@H]3O[C@H]1C[C@H](N)[C@H](O)[C@H](C)O1 [DOXORUBICIN]
Mus musculus [33]
  Cures: 5
Mus musculus [34]
  ILS at 2.5 mg/kg: 90%
Mus musculus [35]
  ILS at 2.5 mg/kg: > 675%
Mus musculus [36]
  T/C: 31%
Mus musculus [37]
  ILS at 2.5 mg/kg: > 257%
Mus musculus [38]
  ILS at 2.5 mg/kg: 65%
Mus musculus [39]
  ILS at 2.5 mg/kg: 30%
